Shown are actives, neighbours in structure and some others; about 2.2% of the full set was active somewhere.
GalR3 antag = GalR3 antagonists in HEK293 cells, primary screen, cell-based, fluorescence readout. Galanin receptor type 3 (Homo sapiens), O60755. HEK293 GalR3-CNG cAMP membrane potential fluorescence; galR3 body fused to GalR1 C-terminus. inhibition, % at 3 µM. actives 0.44% (n = 360,000). AID 651719, 2012;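 active = inhibition above the screen-wide average plus 3 SD, cut at about 13% in these data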;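 also: forskolin and galanin both at EC90 stimulate the cells; cAMP rise reported by CNG channel membrane potential dye signal; 0% = forskolin plus galanin with DMSO and 100% = forskolin alone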
Target sequence (O60755 1-299 limits assumed): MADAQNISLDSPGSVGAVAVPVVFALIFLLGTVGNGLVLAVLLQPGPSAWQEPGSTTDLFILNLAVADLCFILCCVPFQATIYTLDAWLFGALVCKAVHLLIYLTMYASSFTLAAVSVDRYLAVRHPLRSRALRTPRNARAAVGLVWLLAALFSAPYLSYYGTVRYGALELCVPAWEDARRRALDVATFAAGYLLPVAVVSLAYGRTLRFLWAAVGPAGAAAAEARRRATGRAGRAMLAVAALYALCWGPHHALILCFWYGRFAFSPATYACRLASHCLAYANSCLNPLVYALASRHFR
NR2E3 ag-1 = NR2E3 agonists in two-hybrid cells, primary screen, cell-based, luminescence, CHO-S, Gal4-NCOR/VP16-NR2E3; Photoreceptor-specific nuclear receptor (Homo sapiens), Q9Y5X4; luciferase; inhibition of corepressor binding, % at 3.98 µM; actives 0.35% (n = 360,000);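 active = inhibition above the mean of all tested compounds plus 3 SD, cut at about 70% in these data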;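 also: 0% = DMSO with NR2E3 transfected cells and 100% = cells lacking NR2E3 construct; higher means lower luciferase signal from less NR2E3 corepressor binding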
COUP-TFII inh = NR2F2 transcriptional activity inhibitors, primary screen, cell-based, luciferase reporter, HEK293T, luminescence | actives 0.7% (n = 370,000) | inhibition, % at 8.6 µM | COUP transcription factor 2 (Homo sapiens), P24468 | AID 686940, 2013 | HEK293T NGFI-A luciferase reporter;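 active = inhibition above a per-plate cutoff, mean inhibition of test wells between control levels plus 3 SD, cut at about 38% in these data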;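 also: cells cotransfected with COUP-TFII expression vector driving the NGFI-A reporter; 0% = median of COUP-TF2 test wells and 100% = reporter-only cells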
NR2E3 ag-2 = inhibitors of NR2E3-RetCOR corepressor binding, primary screen, NR2E3 agonist project, biochemical, TR-FRET, GST-NR2E3, biotin-RetCOR | Photoreceptor-specific nuclear receptor (Homo sapiens), Q9Y5X4 | actives 0.12% (n = 320,000) | 1536-well | inhibition of corepressor binding, % at 4.78 µM;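 active = percent inhibition above the cutoff of mean plus 3 SD of all tested compounds, set per screening campaign, cut at about 20% in these data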;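 also: 0% = DMSO wells and 100% = biotin wells as full block of FRET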
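system = GST-tagged NR2E3 plus biotinylated RetCOR corepressor | input = 1.35 nM GST-NR2E3 | also added = 7 nM biotin-RetCOR | schedule = 5 h incubation at 4 °C | measured by = TR-FRET with europium anti-GST and streptavidin-D2, 340 nm excitation | read-out = percent loss of FRET ratio relative to control wells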
SMARCA2 act = SMARCA2 (BRM) function activators, primary screen, cell-based, luminescence, high throughput. MG213 cells, MMTV-luciferase reporter, dexamethasone, overnight. activation, % at 9.1 µM. actives 1% (n = 370,000); in the data active = activation above about 7.8%;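 also: 0% = vehicle wells and 100% = reference activator wells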
NR2E3 ag conf = NR2E3 agonist confirmation in cells, cell-based, luminescence, CHO-S two-hybrid; shares compounds with NR2E3 ag-1; inhibition, % at 3.98 µM; CHO-S mammalian two-hybrid NR2E3-NCOR, luciferase luminescence; actives 51% (n = 2,300);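 active = average inhibition above a cutoff equal to the mean inhibition of all tested compounds plus one SD, cut at about 70% in these data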;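 also: 0% = DMSO in NR2E3 cells and 100% = DMSO in cells lacking NR2E3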
GAL4-VP16 luc = GAL4-VP16 reporter modulators, confirmation, counter-screen for NR2E3 agonist project, cell-based, luminescence, CHO-S, high throughput; shares compounds with NR2E3 ag-1; CHO-S GAL4-VP16 luciferase reporter; inhibition, % at 3.98 µM; actives 29% (n = 2,300); AID 624379, 2012;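 active = mean inhibition above a cutoff equal to the average over all tested compounds plus one standard deviation, cut at about 70% in these data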;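 also: luciferase from a UAS reporter driven by GAL4-VP16 transactivation; 0% = DMSO with VP16-transfected cells and 100% = DMSO with cells lacking VP16; higher means less reporter light so more repression of VP16 activity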
Gal4-VP16 ctr = Gal4-VP16 luciferase reporter inhibitors, counter-screen for COUP-TFII antagonist project, cell-based, luminescence, HEK293 | AID 687007, 2013 | actives 25% (n = 2,500) | shares compounds with COUP-TFII inh | inhibition, % at 8.5 µM; in the data active = inhibition above about 13%
COUP-TFII conf = NR2F2 transcriptional activity inhibitors, confirmation, cell-based, luciferase reporter, HEK293, triplicate; shares compounds with COUP-TFII inh; inhibition, % at 8.5 µM; HEK293 NGFI-A luciferase reporter, luminescence; actives 45% (n = 2,500);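 active = mean inhibition over three repeats above a set limit taken from the earlier primary screen, cut at about 38% in these data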;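 also: 100% = cells given the luciferase reporter alone without the COUP-TF2 vector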
Starred values were filed as active, the others as inactive; nt = no result shown.

SMILES	GalR3 antag	NR2E3 ag-1	COUP-TFII inh	NR2E3 ag-2	SMARCA2 act	NR2E3 ag conf	GAL4-VP16 luc	Gal4-VP16 ctr	COUP-TFII conf
COc1ccc2nc(-c3ccc(CN4CCC(n5c(=O)[nH]c6cc(Cl)ccc65)CC4)cc3)c(-c3ccccc3)nc2c1	-4.4	nt	6.8	nt	6.0	nt	nt	nt	nt
COC(=O)C1C(c2ccccc2)CC2CCC1N2C (stereo unspecified)	-2.7	nt	-28.0	nt	2.6	nt	nt	nt	nt
C[C@H]1C[C@@H](C)C(=O)[C@@H]([C@H](O)CC2CC(=O)NC(=O)C2)C1	-7.0	101.3*	84.8*	0.1	-6.2	100.0*	94.1*	6.3	69.8*
CC[C@]12CCN(CC3(O)CC3)[C@H](Cc3ccc(O)cc31)C2(C)C	2.2	nt	14.0	nt	0.5	nt	nt	nt	nt
O=C1NC2C(O)C(O)C(O)C(O)C2c2cc3c(c(O)c21)OCO3 (stereo unspecified)	-1.7	98.8*	79.9*	nt	-13.5	98.5*	98.7*	28.7*	80.4*
O=C1NC2C(=CC(O)C(O)C2O)c2cc3c(cc21)OCO3 (stereo unspecified)	-2.1	100.2*	77.7*	nt	-8.3	100.5*	97.2*	10.7	57.7*
O=C(O)C(Br)Br	0.6	nt	15.1	nt	-2.4	nt	nt	nt	nt
Cn1nc(-c2ccc(OCC(=O)N3CCN(Cc4ccccc4)CC3)cc2)c2ccccc2c1=O	-4.9	71.1*	54.9*	-4.7	-4.6	68.4	59.2	6.1	36.1
C=CCOC(=O)c1ccccc1N	4.3	5.9	-1.2	-0.3	-2.8	nt	nt	nt	nt
C[C@@H]1CNCCN1c1ccc(N2CC[C@@H](O)C2)c(C#N)c1	-9.6	nt	3.5	nt	3.8	nt	nt	nt	nt
COc1ccc(C[C@H]2NC[C@H](O)[C@H]2OC(C)=O)cc1	0.9	103.7*	89.3*	0.6	-12.2	98.9*	98.7*	20.4*	83.5*
CC(=O)[C@H]1CCC2C3CC[C@H]4C[C@@H](O)CC[C@]4(C)C3CC[C@@]21C (stereo partly specified)	-2.8	0.0	1.0	nt	0.4	nt	nt	nt	nt
CC1=C(O)C(=O)C=C2C1=CC=C1C2(C)CCC2(C)C3CC(C)(C(=O)O)CCC3(C)CCC12C (stereo unspecified)	-4.1	99.2*	79.4*	nt	-9.4	95.2*	76.6*	80.9*	83.4*
CC1CC(C)CC(C)C(O)C(C#N)=CC=CCC(C2CCCC2C(=O)O)OC(=O)CC(O)C(C)C1 (stereo unspecified)	-3.8	102.1*	83.5*	nt	-10.5	100.7*	99.9*	23.1*	79.9*
O=[N+]([O-])c1ccc(N2CCOCC2)c2c1no[n+]2[O-]	-1.2	58.2	89.2*	nt	-11.1	59.4	56.4	62.2*	-105.5
C[C@@H]1CNCCN1c1ccc(N2CC[C@H](O)C2)c(C#N)c1	-4.9	nt	-0.6	nt	-1.0	nt	nt	nt	nt

Assay outcomes (PubChem BioAssay)
